The campaign covered roughly 360,000 compounds. About 740 (0.21%) were called active. Many of the other results were omitted from the sample, so actives are more common in it than they were. Unmarked numbers belong to inactive results.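 How the source made its calls: active means mean lysis activity across replicates of at least 80%, whatever share of replicates individually reach that level; inactive means mean lysis activity below 80%.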
Assay: fungicidal lysis via adenylate kinase leakage – AK release luminescence, single concentration, primary screen (AID 651654)
Settings: C. neoformans lysis, 4 h, at 15 µM, hits give high values, normalised: neutral wells 0, clomiphene wells 100
In short: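 Schedule: static 4 h at 37 °C with compound, 1 h detection; system: C. neoformans cells; benchmarks: Clomiphene as positive control; buffer or medium: fresh YPD medium; measure: luminescence rise reflecting yeast cell lysis; measured by: luminescent adenylate kinase detection reagent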

Compound | lysis activity
Cc1ccc(S(=O)(=O)N[C@H]2CC[C@@H](CC(=O)NCCCN(C)C)O[C@H]2CO)cc1 | -1.04%
C[C@@H]1CCCCO[C@H](CN(C)C(=O)NC2CCCCC2)[C@H](C)CN([C@H](C)CO)C(=O)c2cc(NC(=O)c3ccncc3)ccc2O1 | -2.46%
COc1ccc(S(=O)(=O)N2C[C@H](O)COC[C@@H]3O[C@H](CC(=O)NCCN4CCCCC4)CC[C@H]32)cc1 | 0.16%
CC(C)NC(=O)N[C@@H]1C=C[C@@H](CC(=O)N2CCCCC2)O[C@@H]1CO | 1.39%
COc1cccc(-c2ccc3n(c2=O)C[C@@H]2[C@@H](CO)[C@H](C(=O)NCC4CC4)N(C(=O)NC(C)C)[C@H]32)c1 | -2.16%
O=C(C[C@@H]1C[C@H]2c3cc(NC(=O)Nc4ccccc4)ccc3O[C@H]2[C@@H](CO)O1)NCc1cccnc1 | -4.19%
CO[C@H]1CN(C)C(=O)c2cc(NC(=O)Nc3cccc(F)c3)ccc2OC[C@@H](C)N(C)C[C@@H]1C | 7.44%
CC(=O)N1[C@H](CO)[C@H](c2ccc(-c3ccccc3)cc2)[C@H]1CNC(=O)C1CC1 | 90.2% (active)
C[C@@H]1CN([C@H](C)CO)S(=O)(=O)c2ccc(C3=CCCC3)cc2O[C@H]1CN(C)C(=O)c1ccccc1 | 2.54%
C[C@H](CO)N1C[C@H](C)[C@@H](CN(C)Cc2ccc(Oc3ccccc3)cc2)Oc2cc(-c3ccncc3)ccc2S1(=O)=O | -0.269%
C[C@@H]1CN([C@@H](C)CO)C(=O)Cc2cc(NC(=O)NC3CCCCC3)ccc2O[C@H]1CN(C)C(=O)Nc1ccc(C(F)(F)F)cc1 | 51.4%
COC(=O)C[C@@H]1CC[C@@H]2[C@H](COc3ccc(NC(=O)Nc4cccc(F)c4)cc3C(=O)N2C)O1 | 5.11%
CO[C@@H]1CN(C)C(=O)c2ccc(NC(=O)Nc3c(C)noc3C)cc2OC[C@@H](C)NC[C@H]1C | -0.469%
Cc1cccc(S(=O)(=O)N2CC[C@@H]3[C@H]2c2cc(C#Cc4ccc(F)cc4)ccc2N[C@@H]3CO)c1 | -3.22%
O=C(c1ccccc1)N1CC[C@H]2[C@H](CO)Nc3ccc(-c4ccc(F)cc4)cc3[C@H]21 | 21.5%
CO[C@@H](CN(C)C(=O)Nc1ccc(F)cc1)[C@H](C)CN(Cc1ccccc1Cl)[C@@H](C)CO | 13.4%
CO[C@H]1CN(C)C(=O)c2cc(NC(=O)Nc3cccc(F)c3)ccc2OC[C@@H](C)N(C)C[C@H]1C | 18.3%
C#CCN1C(Cc2ccccc2)C(=O)O[C@H](C2CCCCC2)[C@@H]1/C=C/C1CC1 (stereo partly drawn) | 5.01%
C[C@@H]1CN([C@H](C)CO)C(=O)c2cccc(NS(=O)(=O)c3cn(C)cn3)c2O[C@H]1CN(C)CC1CC1 | -3.67%
C[C@H](NC(=O)C[C@@H]1CC[C@@H](NC(=O)Cc2ccccn2)[C@@H](CO)O1)c1ccccc1 | 0.182%
CCC(=O)N1C[C@@H](C)[C@H](OC)CN(C)C(=O)c2ccc(NC(=O)c3ccc(F)cc3)cc2OC[C@@H]1C | -5.87%

Compound | lysis activity
CC(=O)N(C)C[C@@H]1Oc2cc(-c3cncnc3)ccc2S(=O)(=O)N([C@@H](C)CO)C[C@H]1C | 0.747%
C[C@@H]1CN([C@@H](C)CO)S(=O)(=O)c2ccc(-c3ccc(C(=O)N(C)C)cc3)cc2O[C@@H]1CN(C)C(=O)Cc1ccccn1 | 0.616%
Cc1ccc(-c2cnc3c(c2)C(=O)N([C@@H](C)CO)C[C@H](C)[C@H](CN(C)C(=O)c2cccnc2)O3)cc1 | -0.96%
COc1cccc(S(=O)(=O)N[C@H]2CC[C@@H](CC(=O)NCc3ccc(F)cc3)O[C@@H]2CO)c1 | 3.95%
C[C@H](CO)N1C[C@H](C)[C@H](CN(C)C)Oc2c(NC(=O)C3CCOCC3)cccc2C1=O | -4.63%
CC(=O)N1[C@H](CO)[C@@H](c2ccc(-c3ccccc3)cc2)[C@H]1CNC(=O)C1CC1 | 73.3%
COc1cccc(S(=O)(=O)N2C[C@@H](O)COC[C@@H]3O[C@H](CC(=O)N4CCN(C)CC4)CC[C@H]32)c1 | 86.2% (active)
CN1CCN(C(=O)c2cc3c(c(-c4cccc(-c5ccc(C(=O)N(C)C)cc5)c4)n2)[C@@H](CCO)N([S@](=O)C(C)(C)C)C3)CC1 | -8.88%
Cc1ccc(S(=O)(=O)N[C@@H]2CC[C@H](CCNC(=O)C3CCOCC3)O[C@@H]2CO)cc1 | -6.3%
C/C=C/c1cnc2c(c1)C(=O)N([C@@H](C)CO)C[C@@H](C)[C@H](CN(C)Cc1cncnc1)O2 | -1.92%
COc1cccc(S(=O)(=O)Nc2ccc3c(c2)[C@@H]2C[C@@H](CC(=O)NC4CCCCC4)O[C@H](CO)[C@@H]2O3)c1 | 2.9%
O=C(C[C@@H]1CC[C@@H]2[C@H](COC[C@H](O)CN2Cc2cccc(-c3ccncc3)c2)O1)N1CCOCC1 | -0.0585%
CCCNC(=O)C[C@H]1C[C@@H]2c3cc(NC(=O)C4CCOCC4)ccc3O[C@@H]2[C@H](CO)O1 | 1.8%
Cc1ccc(OCC(=O)Nc2ccc(C(=O)O)cc2NC(=O)COc2ccc(C)c(C)c2)cc1C | -1.83%
Cc1noc(C)c1NC(=O)Nc1ccc2c(c1)CC(=O)N([C@@H](C)CO)C[C@H](C)[C@@H](CN(C)CC1CCCCC1)O2 | 4.38%
C[C@H](CO)N1C[C@H](C)[C@@H](CN(C)Cc2ccccc2C(F)(F)F)OCc2cn(nn2)CCCC1=O | -8.12%
CC(OC(=O)c1cc2ccccc2[nH]1)C(=O)N(C)c1ccccc1 (stereo not drawn) | -1.83%
Cc1ccc(S(=O)(=O)Nc2ccc3c(c2)C(=O)N([C@@H](C)CO)C[C@H](C)[C@H](CN(C)C(=O)Nc2ccc(C(F)(F)F)cc2)O3)cc1 | 100% (active)
CO[C@@H]1CN(C)C(=O)c2ccc(NC(=O)C3CCC3)cc2OC[C@H](C)NC[C@H]1C | 1.85%
COc1ccc(S(=O)(=O)Nc2ccc3c(c2)C(=O)N([C@@H](C)CO)C[C@H](C)[C@@H](CN(C)C(=O)Nc2ccc4c(c2)OCO4)OCCCC[C@@H](C)O3)cc1 | 49.4%
C[C@@H]1CN([C@H](C)CO)C(=O)c2cc(C#CC3CCCC3)cnc2O[C@H]1CN(C)S(C)(=O)=O | -1.11%

Compound | lysis activity
Cc1ccc(S(=O)(=O)Nc2ccc3c(c2)C(=O)N([C@H](C)CO)C[C@@H](C)[C@@H](CN(C)S(C)(=O)=O)OCCCC[C@@H](C)O3)cc1 | -3.44%
C[C@@H]1CN([C@@H](C)CO)S(=O)(=O)c2ccc(C#Cc3ccc(F)cc3)cc2O[C@H]1CN(C)C(=O)NC1CCCC1 | 81.9% (active)
O=C(Nc1ccccc1)c1cc2ccccc2[nH]1 | -9.41%
CNC[C@H]1Oc2ccc(NS(=O)(=O)c3ccc(F)cc3)cc2C(=O)N([C@@H](C)CO)C[C@@H]1C | 3.02%
Cc1ccc(S(=O)(=O)Nc2ccc3c(c2)C(=O)N([C@H](C)CO)C[C@@H](C)[C@H](CN(C)C(=O)Nc2ccc(C(F)(F)F)cc2)OCCCC[C@H](C)O3)cc1 | -2.02%
C[C@H]1CN([C@@H](C)CO)C(=O)c2cccc(NC(=O)C3CCOCC3)c2O[C@@H]1CN(C)C | -5.09%
O=C(Nc1ccc(F)cc1)N1C[C@@H]2[C@H](c3ccccc31)[C@H](CO)N2Cc1ccccc1 | -1.33%
Cc1ccc(OCCCC(=O)NC(C)c2ccccc2)c(C)c1 (stereo not drawn) | 3.6%
COc1ccccc1NC(=O)N[C@H]1CC[C@H](CCn2cc(-c3cccnc3)nn2)O[C@@H]1CO | -0.992%
CCC(=O)N(C)C[C@@H]1Oc2cc(C#C[C@H](C)O)ccc2S(=O)(=O)N([C@H](C)CO)C[C@@H]1C | -0.573%
C[C@H](CO)N1C[C@H](C)[C@H](CN(C)Cc2ccc(C(F)(F)F)cc2)Oc2c(NC(=O)C3CCOCC3)cccc2C1=O | 0.0275%
C[C@@H]1CCCCO[C@H](CN(C)S(C)(=O)=O)[C@@H](C)CN([C@H](C)CO)C(=O)c2cc(NC(=O)Nc3ccc4c(c3)OCO4)ccc2O1 | 50.4%
O=C(C[C@H]1C=C[C@H](NS(=O)(=O)c2ccc(F)cc2)[C@H](CO)O1)NCc1ccncn1 | -3.14%
N#C[C@@H]1[C@@H](c2ccc(-c3ccccc3)cc2)[C@@H](CO)N1C(=O)Cc1ccccc1 | 0.072%
CCNC(=O)C[C@@H]1CC[C@H]2[C@@H](COc3ccc(NC(=O)c4ccccc4Cl)cc3C(=O)N2C)O1 | 13.7%
COC(=O)C[C@@H]1C[C@H]2c3cc(NC(=O)Nc4ccc(F)cc4)ccc3O[C@H]2[C@@H](CO)O1 | -7.03%
C/C=C/c1ccc2c(c1)O[C@H](CN(C)C(=O)Nc1ccc(OC)cc1)[C@@H](C)CN([C@H](C)CO)S2(=O)=O | -3.44%
C[C@@H]1CCCCO[C@H](CN(C)C)[C@H](C)CN([C@@H](C)CO)C(=O)c2cc(NS(=O)(=O)c3cn(C)cn3)ccc2O1 | -0.536%
CN(C)C(=O)C[C@H]1CC[C@@H](NC(=O)C2CC2)[C@@H](CO)O1 | -0.137%
C[C@H]1CN([C@@H](C)CO)C(=O)c2cc(NC(=O)Nc3ccc4c(c3)OCO4)ccc2O[C@@H]1CN(C)CC1CCCCC1 | 81.3% (active)
CCCNC(=O)N1C[C@H](C)[C@@H](OC)CN(C)C(=O)c2ccc(NS(C)(=O)=O)cc2OC[C@@H]1C | 0.827%

From PubChem BioAssay AID651654 (Broad Institute, 2012)
